# According to ChEMBL document CHEMBL1124422, “Antitumor and antiviral activity of synthetic alpha- and beta-ribonucleosides of certain substituted pyrimido[5,4-d]pyrimidines: a new synthetic strategy for exocyclic aminonucleosides” (1989):
# How the values were obtained:
# Homo sapiens [1] = organism: Homo sapiens; assay: Effect on de novo purine biosynthesis when [14C]formate was incorporated to WI-L2 media at 50 uM with preincubation time of 8 h; type: functional
# In short: (§1)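 WI-L2 cells preincubated with drug at 37 °C before [14C]formate labeling. Read-out: [14C]formate incorporation into cellular and excreted purines (hot acid-soluble fraction). Cells grown in RPMI 1640 with 5% dialyzed fetal bovine serum, 20 mM NaHEPES pH 7.5, 2 mM glutamine, and kept in log phase between 0.5 and 12×10^5 cells/mL.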
# [2] = Effect on de novo purine biosynthesis when [14C]formate was incorporated to WI-L2 cells at 50 uM with preincubation time of 8 h; type: functional, Homo sapiens
# In short: (§2)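 Cells were preincubated with drug at 37 °C, then labelled with [14C]formate. De novo purine synthesis was read as label incorporated into cellular and excreted purines (hot acid-soluble fraction).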
# [3] = Effect on de novo purine biosynthesis when [14C]-formate was incorporated into WI-L2 cells at 50 uM with pre-incubation time of 8 h; type: functional, Homo sapiens; in short: as §2
# Homo sapiens [4] = organism: Homo sapiens; assay: Effect on de novo purine biosynthesis when [14C]-formate was incorporated into WI-L2 media at 50 uM with pre-incubation time of 8 h; type: functional; in short: as §1
# WIL2 = assay: Inhibitory concentration of compound that inhibits tumor cell growth by 50% in Human B-lymphoblast (WI-L) cell line; type: functional; settings: read-out: ID50 (the source's name)
# In short: (§3)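 Incubation was 3 days for L1210 and WI-L2 and 5 days for LoVo/L. MTT was added for 2 to 5 h and formazan was read by absorbance. ID50 is the concentration giving 50% of untreated control growth.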
# LoVo = assay: Inhibitory concentration of compound that inhibits tumor cell growth by 50% in Human colon carcinoma (LoVo/L) cell line; type: functional; settings: read-out: ID50 (the source's name); in short: as §3
# HeLa = assay: In vitro antiviral activity against Vaccinia virus (Elstree strain) cell line in HeLa cells; type: functional, Homo sapiens
# L1210 = assay: Inhibitory concentration of compound that inhibits tumor cell growth by 50% in Murine leukemia (L1210) cell line; type: functional; settings: Mus musculus, read-out: ID50 (the source's name); in short: as §3
# Vero [5] = assay: In vitro antiviral activity against Parainfluenza 3 (C243 strain) cell line in Vero cells; type: functional, Chlorocebus sabaeus
# Vero [6] = assay: In vitro antiviral activity against herpes simplex virus type 2 (MS strain) cell line in Vero cells; type: functional, Chlorocebus sabaeus
# [7] = Effect on de novo purine biosynthesis when [14C]formate was incorporated to WI-L2 cells at 0.25 uM with preincubation time of 8 h; type: functional, Homo sapiens
# In short: (§4)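 WI-L2 cells (or adenosine kinase-deficient mutant) kept in log phase in RPMI 1640 with 5% dialyzed FBS, 20 mM NaHEPES pH 7.5, 2 mM glutamine; preincubated with drug at 37 °C, then labeled with [14C]formate. De novo purine synthesis read as [14C]formate incorporation into cellular (hot acid-soluble) and excreted purines, scored as inhibition.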
# [8] = Effect on de novo purine biosynthesis when [14C]formate was incorporated to WI-L2 cells at 2.5 uM with preincubation time of 8 h; type: functional, Homo sapiens; in short: as §4
# Homo sapiens [9] = organism: Homo sapiens; assay: Effect on de novo purine biosynthesis when [14C]formate was incorporated to WI-L2 media at 0.25 uM with preincubation time of 8 h; type: functional; in short: as §4
# Homo sapiens [10] = organism: Homo sapiens; assay: Effect on de novo purine biosynthesis when [14C]formate was incorporated to WI-L2 media at 2.5 uM with preincubation time of 8 h; type: functional; in short: as §4
# Vero [11] = assay: In vitro antiviral activity against Parainfluenza 3 (C243 strain)cell line in Vero cells; type: functional, Chlorocebus sabaeus
# Homo sapiens [12] = organism: Homo sapiens; assay: Effect on de novo purine biosynthesis when [14C]-formate was incorporated to WI-L2 media at 0.25 uM with pre-incubation time of 8 h; type: functional; in short: as §4
# Homo sapiens [13] = organism: Homo sapiens; assay: Effect on de novo purine biosynthesis when [14C]-formate was incorporated to WI-L2 media at 2.5 uM with pre-incubation time of 8 h; type: functional; in short: as §4
# [14] = Effect on de novo purine biosynthesis when [14C]-formate was incorporated to WI-L2 cells at 25 uM with preincubation time of 4 h; type: functional, Homo sapiens; in short: as §4
# [15] = Effect on de novo purine biosynthesis when [14C]formate was incorporated to fraction WI-L2 cells at 25 uM with preincubation time of 4 h; type: functional, Homo sapiens; in short: as §4
Structure (SMILES),IC50 (WIL2) [nM],IC50 (LoVo) [nM],Virus rating (HeLa),IC50 (L1210) [nM],Virus rating (Vero [6]),Control [8] [%],Virus rating (Vero [11]),other results
CN(C)c1ncnc2c(NC3O[C@H](CO)[C@@H](O)[C@H]3O)ncnc12 (some centres not stated),–,–,–,–,–,–,–,Control (Homo sapiens [1]): 85.8%; Control [2]: 50.7%
Nc1ncnc2c(NC3O[C@H](CO)[C@@H](O)[C@H]3O)nc(Cl)nc12 (some centres not stated),–,–,–,–,–,–,–,Control [3]: 16.4%; Control (Homo sapiens [4]): 43.4%
Nc1ncnc2c(N[C@@H]3O[C@H](CO)[C@@H](O)[C@H]3O)ncnc12,200,7000,1.3,800,0.8,29.9,–,Virus rating (Vero [5]): 0.7; Control [7]: 79.5%; Control (Homo sapiens [9]): 71.9%; Control (Homo sapiens [10]): 54.6%
COc1ncnc2c(N[C@@H]3O[C@H](CO)[C@@H](O)[C@H]3O)ncnc12,60,280,1,40,0.2,2.7,0.7,Control [7]: 41.9%; Control (Homo sapiens [12]): 63%; Control (Homo sapiens [13]): 41.8%; Control [14]: 4.3%
OC[C@H]1OC(Nc2ncnc3c(O)ncnc23)[C@H](O)[C@@H]1O (some centres not stated),–,–,–,–,–,–,–,Control (Homo sapiens [1]): 106%; Control [2]: 98.2%
Nc1ncnc2c(N[C@H]3O[C@H](CO)[C@@H](O)[C@H]3O)ncnc12,250,1000,1,380,0.2,–,1.4,–
COc1ncnc2c(N[C@H]3O[C@H](CO)[C@@H](O)[C@H]3O)ncnc12,2500,18700,0.9,2900,0.1,–,0.7,Control [15]: 98.2%
Nc1nc(NC2O[C@H](CO)[C@@H](O)[C@H]2O)c2ncnc(N)c2n1 (some centres not stated),–,–,–,–,–,91.2,–,Control (Homo sapiens [9]): 89.8%
